In the array DNA melting data of Ke et al. (doi:10.1101/2024.01.08.574731):

Legend:
[1] = folding enthalpy; higher = less favourable; fluorescence melt of hairpins on a sequencing array, two-state fit; details: sodium 0.088 M
Summary of the method: (§1)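 Two-state fits, bootstrapped, provided melting temperature and folding enthalpy from Cy3 fluorescence normalised to pre-quench Cy3 and to control constructs. Library hairpins with annealed Cy3 and quencher oligos were imaged on a sequenced MiSeq flow cell in 50 mM Na-HEPES pH 8.0, 25 mM NaCl, at 2.5 °C intervals up to 60 °C. Four replicates were combined with inverse-variance weighting. A 9.35 °C upward shift was applied to fitted temperatures to match UV melts.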

[2] = melting temperature; fluorescence melt of hairpins on a sequencing array, two-state fit, raised by 9.35 °C to match UV melts; details: sodium 0.088 M
Summary of the method: as §1

| Sequence | folding enthalpy [1] | Tm [2] |
| --- | --- | --- |
| GCTATTGGAAACAACAGC (((.(((....))).))) | -16.9 kcal/mol | 33.7 °C |
| GCTATTGGAAACAATGGC ((.((((....)))).)) | -36.1 kcal/mol | 45.7 °C |
| GCTATTTCGAAAGAAAGC (((..(((....)))))) | -12.5 kcal/mol | 28.3 °C |
| GCTCAGCCGAAAGGCAGC (((..(((....)))))) | -13.1 kcal/mol | 41.1 °C |
| GCTCAGCGAAAGCTCGGC ((..(((....)))..)) | -14.5 kcal/mol | 39.5 °C |
| GCTCAGGGAAACCTGAAC (.(((((....))))).) | -17.4 kcal/mol | 37.7 °C |
| GCTCAGGGAAACCTGGGC ((.((((....)))).)) | -39.6 kcal/mol | 54.4 °C |
| GCTCATACGAAAGTAAGC (((..(((....)))))) | -9.13 kcal/mol | 28 °C |
| GCTCATGAAAATGAGC ((((((....)))))) | -38.5 kcal/mol | 63.6 °C |
| GCTCCACGAAAGTGAAGC (((.(((....))).))) | -30.2 kcal/mol | 51.2 °C |
| GCTCCAGGAAACTGGGGC ((.((((....)))).)) | -39.6 kcal/mol | 57.6 °C |
| GCTCCCGAAAGGGAAGC ((((((....))).))) | -31.8 kcal/mol | 59.3 °C |
| GCTCCCGAAAGGGCCAGC ((((((....)))..))) | -11.7 kcal/mol | 34.8 °C |
| GCTCCCGCGAAAGCGAGC (((..(((....)))))) | -10.7 kcal/mol | 37.5 °C |
| GCTCCCGGAAACGAGAGC ((((.((....)).)))) | -36.5 kcal/mol | 49.2 °C |
| GCTCCCGGAAACGGAAGC (((.(((....))).))) | -28.6 kcal/mol | 50 °C |
| GCTCCGCGAAAGCACAGC (((..((....))..))) | -8.71 kcal/mol | 31.3 °C |
| GCTCCGCGAAAGCCTAGC (((..((....))..))) | -10.7 kcal/mol | 34.7 °C |
| GCTCCGCGAAAGCGATGC ((..(((....)))..)) | -13.3 kcal/mol | 40.8 °C |
| GCTCCGCGAAAGCGCAGC (((.(((....))).))) | -29.8 kcal/mol | 45.5 °C |
| GCTCCGCGAAAGCGGCGC ((.((((....)))).)) | -18.6 kcal/mol | 65.1 °C |
| GCTCCGCGAAAGCTGGGC ((.(.((....)).).)) | -21.5 kcal/mol | 44.9 °C |
| GCTCCGCGAAAGCTTAGC (((..((....))..))) | -14.4 kcal/mol | 35.1 °C |

| Sequence | folding enthalpy [1] | Tm [2] |
| --- | --- | --- |
| GCTCCGGGAAACCGGGGC ((.((((....)))).)) | -43 kcal/mol | 63.8 °C |
| GCTCCTCCGAAAGGAAGC (((..(((....)))))) | -15.9 kcal/mol | 34.2 °C |
| GCTCCTCGAAAGAGAGC (((.(((....)))))) | -30 kcal/mol | 49.2 °C |
| GCTCCTCGAAAGAGCAGC (((.(((....))).))) | -21.5 kcal/mol | 40.6 °C |
| GCTCCTGAAAAGGAGC ((((((....)))))) | -42.6 kcal/mol | 68.5 °C |
| GCTCGAGGAAACTTGGGC ((.(.((....)).).)) | -19.4 kcal/mol | 37.4 °C |
| GCTCGCCGAAAGGCAGC (((.(((....)))))) | -19.9 kcal/mol | 62.6 °C |
| GCTCGCGAAAGCGAAGC ((((((....))).))) | -17.6 kcal/mol | 65.3 °C |
| GCTCGCGAAAGCGAGAGC ((((((....)))..))) | -9.87 kcal/mol | 66.7 °C |
| GCTCGCGAAAGCGGAAGC ((((((....)))..))) | -16.3 kcal/mol | 53.2 °C |
| GCTCGCGAAAGCGTAAGC ((((((....)))..))) | -13.4 kcal/mol | 51.3 °C |
| GCTCGCGAAAGCGTCAGC ((((((....)))..))) | -12.3 kcal/mol | 41.4 °C |
| GCTCGCGGAAACGCAAGC (((.(((....))).))) | -28.7 kcal/mol | 49.8 °C |
| GCTCGGCGAAAGCAGCGC ((.(.((....)).).)) | -14 kcal/mol | 58.5 °C |
| GCTCGGCGAAAGCAGGGC ((.(.((....)).).)) | -14 kcal/mol | 67.7 °C |
| GCTCGGCGAAAGCCCCGC ((..(((....)))..)) | -4.44 kcal/mol | 44.6 °C |
| GCTCGGCGAAAGCCCGGC ((..(((....)))..)) | -7.98 kcal/mol | 56.9 °C |
| GCTCGGCGAAAGCCCTGC ((..(((....)))..)) | -7.65 kcal/mol | 53.4 °C |
| GCTCGGCGAAAGCGCAGC (((..((....))..))) | -9.7 kcal/mol | 51.1 °C |
| GCTCGGCGAAAGCTTAGC (((..((....))..))) | -15.3 kcal/mol | 40.9 °C |
| GCTCGGGCGAAAGCCAGC (((..(((....)))))) | -8.16 kcal/mol | 52 °C |
| GCTCGTCGAAAGACAGC (((.(((....)))))) | -29.6 kcal/mol | 51.4 °C |
| GCTCGTGGAAACACAAGC (((.(((....))).))) | -20 kcal/mol | 43.9 °C |

| Sequence | folding enthalpy [1] | Tm [2] |
| --- | --- | --- |
| GCTCGTGGAAACACGGGC ((.((((....)))).)) | -37.1 kcal/mol | 62.2 °C |
| GCTCTACGAAAGTAAAGC (((.(((....))).))) | -22.9 kcal/mol | 38.4 °C |
| GCTCTCACGAAAGTGAGC (((..(((....)))))) | -7.6 kcal/mol | 35.8 °C |
| GCTCTCCCGAAAGGGAGC (((..(((....)))))) | -7.28 kcal/mol | 33 °C |
| GCTCTCGAAAGAGAAGC ((((((....))).))) | -22 kcal/mol | 49.8 °C |
| GCTCTCGAAAGAGATAGC ((((((....)))..))) | -22.6 kcal/mol | 41.8 °C |
| GCTCTCGAAAGAGCTAGC ((((((....)))..))) | -15.5 kcal/mol | 50.3 °C |
| GCTCTCGAAAGAGGTAGC ((((((....)))..))) | -25.4 kcal/mol | 38.4 °C |
| GCTCTCGAAAGAGTGAGC ((((((....)))..))) | -26 kcal/mol | 41.6 °C |
| GCTCTCGGAAACGGGAGC ((((.((....)).)))) | -41.3 kcal/mol | 57.4 °C |
| GCTCTGCGAAAGCAAGC (((.(((....)))))) | -16.8 kcal/mol | 48.2 °C |
| GCTCTGCGAAAGCGCAGC (((..((....))..))) | -11.4 kcal/mol | 37.6 °C |
| GCTCTGCGAAAGCGTAGC (((..((....))..))) | -17.6 kcal/mol | 38.2 °C |
| GCTCTGGGAAACCAGAAC (.(((((....))))).) | -16.9 kcal/mol | 37.1 °C |
| GCTCTGGGAAACCAGAGC (((((((....))))))) | -42.5 kcal/mol | 69 °C |
| GCTCTTCGAAAGAATAGC (((.(((....))).))) | -30.7 kcal/mol | 38.5 °C |
| GCTCTTGAAAAAGAGC ((((((....)))))) | -32.6 kcal/mol | 58.1 °C |
| GCTCTTTCGAAAGAAAGC (((..(((....)))))) | -13.4 kcal/mol | 32.5 °C |
| GCTGAAACGAAAGTTAGC (((..(((....)))))) | -20.6 kcal/mol | 35 °C |
| GCTGAACCGAAAGGTAGC (((..(((....)))))) | -21.9 kcal/mol | 42.1 °C |
| GCTGAACGAAAGTTAGC (((.(((....)))))) | -26 kcal/mol | 44.1 °C |
| GCTGAAGCGAAAGCTAGC (((..(((....)))))) | -18.6 kcal/mol | 44.6 °C |
| GCTGAAGGAAACTTTAGC (((.(((....))).))) | -29.2 kcal/mol | 41.5 °C |

| Sequence | folding enthalpy [1] | Tm [2] |
| --- | --- | --- |
| GCTGACACGAAAGTGAGC (((..(((....)))))) | -18.3 kcal/mol | 40.3 °C |
| GCTGACCGAAAGGTAAGC (((.(((....))).))) | -33.5 kcal/mol | 57.8 °C |
| GCTGACGAAAGTCAGAGC ((((((....)))..))) | -13.4 kcal/mol | 55.8 °C |
| GCTGACGAAAGTCCAAGC ((((((....)))..))) | -16.5 kcal/mol | 43.5 °C |
| GCTGACGAAAGTCCAGC ((((((....))).))) | -24.7 kcal/mol | 54.5 °C |
| GCTGACGGAAACACCAGC ((((..(....)..)))) | -13.1 kcal/mol | 33.3 °C |
| GCTGACGGAAACGTCGGC ((.((((....)))).)) | -48.3 kcal/mol | 63.3 °C |
| GCTGAGCCGAAAGGCAGC (((..(((....)))))) | -15.2 kcal/mol | 51.7 °C |
| GCTGAGCGAAAGCACAGC ((((.((....)).)))) | -35.6 kcal/mol | 67.8 °C |
| GCTGAGCGAAAGCCCCGC ((.(.((....)).).)) | -12 kcal/mol | 35.8 °C |
| GCTGAGCGAAAGCCCGGC ((.(.((....)).).)) | -20.1 kcal/mol | 52.2 °C |
| GCTGAGCGAAAGCGGAGC (((..((....))..))) | -26.9 kcal/mol | 62.4 °C |
| GCTGAGCGAAAGCTACGC ((..(((....)))..)) | -16.3 kcal/mol | 44.4 °C |
| GCTGAGCGAAAGCTTCGC ((..(((....)))..)) | -13.4 kcal/mol | 49.5 °C |
| GCTGAGGGAAACCTTAGC (((.(((....))).))) | -33.7 kcal/mol | 47.1 °C |
| GCTGCACGAAAGTGAAGC (((.(((....))).))) | -36 kcal/mol | 60.5 °C |
| GCTGCAGCGAAAGCTAGC (((..(((....)))))) | -11.9 kcal/mol | 48.7 °C |
| GCTGCAGGAAACCACAGC ((((..(....)..)))) | -24.9 kcal/mol | 37 °C |
| GCTGCAGGAAACTGCAAC (.(((((....))))).) | -13.5 kcal/mol | 40.9 °C |
| GCTGCCGAAAGGCAAGC ((((((....))).))) | -19.2 kcal/mol | 66.7 °C |
| GCTGCCGAAAGGCACAGC ((((((....)))..))) | -13.4 kcal/mol | 48.2 °C |
| GCTGCCGAAAGGCAGAGC ((((((....)))..))) | -10 kcal/mol | 67.1 °C |
